High-throughput results from PubChem BioAssay.
Only some compounds are listed: those with a hit (about 4.3% of all), similar ones and a draw of the others.
MC4R antag cAMP: MC4R antagonists of cAMP signaling, primary screen, cell-based, TR-FRET, antagonist arm of biased-ligand search; hit rate 0.48% among 360,000; MC4R-expressing cells, MTII-stimulated cAMP, LANCE TR-FRET; inhibition, % at 6.5 µM; AID 540295, 2011; Melanocortin receptor 4 (Homo sapiens), P32245;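 active means inhibition above its plate's cutoff, the mean of tested wells on that plate plus 3 SD, cut at about 29% in these data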
Target sequence (P32245 whole entry, looked up): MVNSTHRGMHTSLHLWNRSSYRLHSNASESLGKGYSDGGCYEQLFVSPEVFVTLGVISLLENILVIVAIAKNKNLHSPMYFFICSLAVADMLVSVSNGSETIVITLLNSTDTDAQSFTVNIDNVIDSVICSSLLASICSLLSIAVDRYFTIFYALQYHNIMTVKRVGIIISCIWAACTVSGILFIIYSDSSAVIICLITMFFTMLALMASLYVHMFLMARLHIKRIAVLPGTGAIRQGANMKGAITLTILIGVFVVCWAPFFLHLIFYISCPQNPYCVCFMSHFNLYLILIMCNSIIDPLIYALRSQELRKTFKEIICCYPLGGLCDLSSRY
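Test system: U2OS cells stably expressing human melanocortin 4 receptor (MC4R); also added: Melanotan II challenge; compound: 6.5 µM single dose; timing: 30-min compound preincubation, 1-h Melanotan II challenge, 1-h detection, room temperature; signal: Eu-cAMP/anti-cAMP TR-FRET, emission 671 nm; repeats: one well per compound, no replicates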
Beta2AR agonist: beta2AR agonists driving receptor internalization, primary screen, cell-based, FAP fluorogen, flow cytometry | response, % (test concentration not listed) | Am2.2-beta2AR cells | AID 504454, 2011 | hit rate 0.43% among 340,000 | Beta-2 adrenergic receptor (Homo sapiens), P07550;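 active means response above a set limit, near 3 SD of response in nonfluorescent compounds, cut at about 42% in these data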
TAAR1 antag: human TAAR1 antagonists, primary screen, Fluo-8 calcium fluorescence, CHO RD-HGA16 cells; hit rate 1.5% among 360,000; antagonist; inhibition, % at 3 µM; AID 624466, 2012; Trace amine-associated receptor 1 (Homo sapiens), Q96RJ0;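 active means inhibition above a per-plate cutoff, the mean inhibition of test compounds on that plate plus 3 SD, cut at about 49% in these data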
Target sequence (Q96RJ0 whole entry, looked up): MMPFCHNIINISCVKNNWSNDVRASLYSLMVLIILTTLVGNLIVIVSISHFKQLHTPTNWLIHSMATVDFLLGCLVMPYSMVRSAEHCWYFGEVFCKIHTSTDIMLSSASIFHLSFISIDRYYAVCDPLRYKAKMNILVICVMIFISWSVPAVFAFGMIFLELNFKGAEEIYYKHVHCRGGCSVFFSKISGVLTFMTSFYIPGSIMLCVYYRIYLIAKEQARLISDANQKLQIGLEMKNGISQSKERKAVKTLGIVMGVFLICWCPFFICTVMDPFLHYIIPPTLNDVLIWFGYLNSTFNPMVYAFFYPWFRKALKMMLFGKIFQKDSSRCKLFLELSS
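System: CHO RD-HGA16 cells bearing hTAAR1. Reagent: EC80 β-phenethylamine stimulus. Schedule: seeding 17-24 h prior, 75-min 37 °C, 30-min RT dye loading. Signal: Fluo-8 intracellular calcium dye fluorescence, real-time kinetic reads. Read-out: % inhibition from peak post-agonist over basal fluorescence ratio. Benchmarks: vehicle wells and EC80 agonist wells. Replicates: n of 1.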
MC4R ag barr: MC4R agonists recruiting beta-arrestin, primary screen, cell-based, luminescence, agonist arm of biased-ligand search; Melanocortin receptor 4 (Homo sapiens), P32245; U2OS MC4R beta-arrestin complementation; percent of melanotan II response, DMSO zero; activation, % at 8.9 µM; hit rate 0.98% among 360,000;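 active means activation above a per-plate cutoff, the mean activation of sample wells on that plate plus 3 SD, cut at about 8% in these data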
HTR2A ag: mouse Htr2a agonists via beta-arrestin recruitment, primary screen, cell-based, luminescence. activation, % at 7.6 µM. hit rate 0.66% among 360,000. 5-hydroxytryptamine receptor 2A (Mus musculus), P35363. CHO-K1 mHTR2A beta-arrestin complementation; percent of 30 µM serotonin response;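 active means activation above a run cutoff, the mean activation of all tested compounds plus 3 SD, cut at about 14% in these data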
TAAR1 agonist: human TAAR1 agonists, primary screen, Fluo-8 calcium fluorescence, CHO RD-HGA16 cells; Trace amine-associated receptor 1 (Homo sapiens), Q96RJ0; vehicle wells 0%, saturating PEA agonist 100%; activation, % at 3 µM; hit rate 0.99% among 360,000; AID 624467, 2012;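 active means activation above the mean activation of all test compounds in the run plus 3 SD, cut at about 38% in these data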
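Assay system: CHO-derived RD-HGA16 cells with stable Gα16 and human TAAR1; timing: 17-24 h seeding, 75 min 37 °C dye, 30 min RT; read-out: % activation from peak over basal fluorescence ratio, DMSO-to-PEA scaled; measured by: kinetic Fluo-8 calcium fluorescence; benchmarks: low control DMSO, high control PEA (EC100); doses: 3 µM single concentration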
TAAR1 ag conf: human TAAR1 agonists, retest of hits, confirmation, Fluo-8 calcium fluorescence, CHO RD-HGA16 cells; shares compounds with TAAR1 agonist; scaled: DMSO 0%, maximal phenethylamine 100%; activation, % at 3 µM; hit rate 82% among 2,400; AID 651783, 2012;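 active means activation above a cutoff set at the run's mean compound activation plus 3 SD, cut at about 39% in these data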
Ga16 nonsel ag: nonselective calcium mobilization agonists, CHO-Ga16 cells, counter-screen for hTAAR1 agonist project, cell-based, fluorescence, CHO-Ga16 parental line; Fluo-8 calcium fluorescence; normalized to maximal ATP response, DMSO zero; hit rate 50% among 2,400; shares compounds with TAAR1 agonist; activation, % at 3 µM;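 active means activation above the run cutoff, the mean activation over all tested wells plus 3 SD, cut at about 12% in these data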
TAAR1 desens: TAAR1 desensitization by agonist hits, confirmation, counter-screen for TAAR1 agonist project, cell-based, fluorescence, tachyphylaxis; shares compounds with TAAR1 agonist; CHO RD-HGA16 hTAAR1, Fluo-8 calcium, beta-PEA response inhibition; inhibition, % at 3 µM; hit rate 46% among 2,400;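 active means inhibition above the run cutoff, the mean inhibition of all test compounds plus 3 SD, cut at about 49% in these data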;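 further: beta-PEA stimulus applied at its EC80; loss of beta-PEA calcium signal after compound pretreatment read as receptor desensitization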
Ga16 antag count: inhibition of ATP-evoked calcium response in CHO-Ga16 cells, counter-screen for TAAR1 agonist project, cell-based, fluorescence; shares compounds with TAAR1 agonist; CHO-Ga16 ATP-induced calcium, Fluo-8 fluorescence; inhibition, % at 3 µM; hit rate 39% among 2,400; AID 651952, 2012;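 active means inhibition above the plate's mean compound inhibition plus 3 SD, computed per plate, cut at about 22% in these data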
A number is an active result.

Results for CNC(=O)CN(Cc1ccccc1)S(=O)(=O)c1ccc(Cl)cc1 ?
MC4R antag cAMP: inactive; Beta2AR agonist: inactive; TAAR1 antag: inactive; MC4R ag barr: inactive; HTR2A ag: inactive; TAAR1 agonist: inactive

How did O=C(O)Cc1c[nH]c2ccccc12 do in these assays?
MC4R antag cAMP: inactive; Beta2AR agonist: inactive; TAAR1 antag: inactive; MC4R ag barr: inactive; HTR2A ag: inactive; TAAR1 agonist: inactive

What do the screens show for `O=C(CN1C(=O)/C(=C/c2ccc(F)cc2)SC1=S)NC1C=CS(=O)(=O)C1` (configuration not stated)?
MC4R antag cAMP: inactive; Beta2AR agonist: inactive; TAAR1 antag: inactive; MC4R ag barr: inactive; HTR2A ag: inactive; TAAR1 agonist: inactive

What do the screens show for `Brc1ccc2ncnc(Nc3cccc4ccccc34)c2c1`?
MC4R antag cAMP: inactive; Beta2AR agonist: inactive; TAAR1 antag: inactive; MC4R ag barr: inactive; HTR2A ag: inactive; TAAR1 agonist: 53; TAAR1 ag conf: inactive; Ga16 nonsel ag: 30; TAAR1 desens: inactive; Ga16 antag count: inactive

How did COc1ccc(CCN2C(=S)N(C)C(=O)C2CC(=O)Nc2ccc(OC)cc2)cc1 (configuration not stated) do in these assays?
MC4R antag cAMP: inactive; Beta2AR agonist: inactive; TAAR1 antag: inactive; MC4R ag barr: inactive; HTR2A ag: inactive; TAAR1 agonist: inactive

Results for CC(C)(C)c1nn(-c2ccccc2)c2[nH]c(=O)c(CNc3ccc4c(c3)OCCO4)cc12 ?
MC4R antag cAMP: inactive; Beta2AR agonist: inactive; TAAR1 antag: inactive; MC4R ag barr: inactive; HTR2A ag: inactive; TAAR1 agonist: inactive

Results for COc1cc2c(c(OC)c1OC)C1(CCCCC1)CC2NCC=C(C)C (configuration not stated) ?
TAAR1 antag: inactive; TAAR1 agonist: 50; TAAR1 ag conf: inactive; Ga16 nonsel ag: inactive; TAAR1 desens: inactive; Ga16 antag count: inactive

Results for COc1ccccc1CCn1cnc(-c2ccc(OC)c(OC)c2)c1CC(C)C ?
TAAR1 antag: 68; TAAR1 agonist: 54; TAAR1 ag conf: 93; Ga16 nonsel ag: 24; TAAR1 desens: 84; Ga16 antag count: 45

How did Cc1cc(C)cc(Cn2cc(CN3CC(N(C)C)CS3(=O)=O)nn2)c1 (configuration not stated) do in these assays?
TAAR1 antag: inactive; HTR2A ag: inactive; TAAR1 agonist: inactive

How did CC(=O)c1c(C)[nH]c(C(=O)Nc2nc(-c3ccc(Cl)cc3)cs2)c1C do in these assays?
MC4R antag cAMP: inactive; Beta2AR agonist: inactive; TAAR1 antag: inactive; MC4R ag barr: inactive; HTR2A ag: inactive; TAAR1 agonist: inactive

How did O=C(NCCc1ccco1)C(=O)NCC1OCCCN1S(=O)(=O)c1ccccc1 (configuration not stated) do in these assays?
MC4R antag cAMP: inactive; Beta2AR agonist: inactive; TAAR1 antag: inactive; MC4R ag barr: inactive; HTR2A ag: inactive; TAAR1 agonist: 66; TAAR1 ag conf: inactive; Ga16 nonsel ag: inactive; TAAR1 desens: inactive; Ga16 antag count: inactive

What do the screens show for `Clc1cccc2c3c([nH]c12)CCNC3`?
MC4R antag cAMP: inactive; Beta2AR agonist: inactive; TAAR1 antag: inactive; MC4R ag barr: inactive; HTR2A ag: inactive; TAAR1 agonist: 60; TAAR1 ag conf: 87; Ga16 nonsel ag: inactive; TAAR1 desens: 66; Ga16 antag count: inactive

What do the screens show for `C#CCNC(=O)C[C@H]1C[C@@]2(C(=O)OC)C(=C[C@H](C(C)C)O[C@@H]2C2CC2)N(Cc2ccccc2)C1=O`?
TAAR1 antag: inactive; TAAR1 agonist: inactive

What do the screens show for `Cc1ccc2oc(C(=O)NCc3ncc(C)[nH]3)c(C)c2c1`?
MC4R antag cAMP: inactive; Beta2AR agonist: inactive; TAAR1 antag: inactive; MC4R ag barr: inactive; HTR2A ag: inactive; TAAR1 agonist: inactive

How did CN1CCN(C(c2ccc(Br)cc2)c2cc(Cl)c3cccnc3c2O)CC1 (configuration not stated) do in these assays?
MC4R antag cAMP: inactive; Beta2AR agonist: inactive; TAAR1 antag: inactive; MC4R ag barr: inactive; HTR2A ag: inactive; TAAR1 agonist: 69; TAAR1 ag conf: 121; Ga16 nonsel ag: 88; TAAR1 desens: 76; Ga16 antag count: 43

Results for CCCCn1nnnc1C1(C)CCC(=O)N1Cc1ccc(C)cc1 (configuration not stated) ?
TAAR1 antag: inactive; HTR2A ag: inactive; TAAR1 agonist: inactive

What do the screens show for `S=c1[nH]cnc2scc(-c3ccc(Cl)cc3)c12`?
MC4R antag cAMP: inactive; Beta2AR agonist: inactive; TAAR1 antag: inactive; MC4R ag barr: inactive; HTR2A ag: inactive; TAAR1 agonist: inactive

How did COCCN1CCCc2nc(-c3ccc(Br)cc3)ccc21 do in these assays?
TAAR1 antag: inactive; TAAR1 agonist: inactive

What do the screens show for `Cc1cccc(C)c1NC1=NC2(CCCCC2)N=C(N)N1`?
MC4R antag cAMP: inactive; Beta2AR agonist: inactive; TAAR1 antag: inactive; MC4R ag barr: inactive; HTR2A ag: inactive; TAAR1 agonist: inactive

Results for Cn1c(N2CCCCC2)nc2c1c(=O)[nH]c(=O)n2C ?
MC4R antag cAMP: inactive; Beta2AR agonist: inactive; TAAR1 antag: inactive; MC4R ag barr: inactive; HTR2A ag: inactive; TAAR1 agonist: inactive
